ChEMBL document CHEMBL4177581, “The compound (3-{5-[(2,5-dimethoxyphenyl)amino]-1,3,4-thiadiazolidin-2-yl}-5,8-methoxy-2H-chromen-2-one) inhibits the prion protein conversion from PrPC to PrPSc with lower IC50 in ScN2a cells” (Bioorg Med Chem, 2017)
The source made the active and inactive calls. The rule behind the calls is not given here.

Columns and labels:
[1] = biological target: T1, Major prion protein (Mesocricetus auratus, UniProt P04273); test: Binding affinity to Syrian hamster PrPC assessed as inhibition of PrPC protein conversion to PrPSc by Western blot
T1 sequence (P04273 whole entry): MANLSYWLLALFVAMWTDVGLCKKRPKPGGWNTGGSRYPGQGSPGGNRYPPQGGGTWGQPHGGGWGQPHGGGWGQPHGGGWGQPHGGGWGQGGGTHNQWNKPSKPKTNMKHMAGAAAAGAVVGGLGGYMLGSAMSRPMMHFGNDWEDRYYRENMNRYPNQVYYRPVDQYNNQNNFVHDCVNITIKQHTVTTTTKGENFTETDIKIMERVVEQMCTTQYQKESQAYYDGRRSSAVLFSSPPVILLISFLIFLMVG

[2] = biological target: Major prion protein (Mesocricetus auratus) (UniProt P04273); test: Binding affinity to Syrian hamster PrPC assessed as inhibition of PrPC protein conversion to PrPSc by measuring PrPSc level relative to untreated control; set-up: concentration or dose not given beside the values
Major prion protein (Mesocricetus auratus), sequence (P04273 whole entry, the tested form may be a part): as the sequence (P04273 whole entry) above

[3] = Antiprion activity against mouse prion protein RML infected mouse ScN2a cells assessed as reduction in proteinase K-resistant PrPSc level incubated for 5 days followed by proteinase K digestion by Western blot method relative to control; assay type: cell-based; settings: 120 h
Outline: (§1)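 RML scrapie-infected mouse N2a (ScN2a) cells treated for 5 days at […]. Lysates were made in 0.5% NP-40/0.5% deoxycholate Tris-HCl pH 8 buffer and normalised to 1 mg/ml protein. They were digested with 20 µg/ml proteinase K for 1 h at 37 °C, stopped with PMSF, and pelleted at 100,000g. Pellets were immunoblotted with 6D11-biotin. DMSO and quinacrine controls set the normalised percent PrPSc change.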

[4] = system: ScN2a; test: Antiprion activity against mouse prion protein RML infected mouse ScN2a cells assessed as reduction in proteinase K-resistant PrPSc level at 10 to 100 uM incubated for 5 days followed by proteinase K digestion by Western blot method relative to control; assay type: cell-based; outline: as §1
[5] = biological target: T1, Major prion protein; test: Binding affinity to Syrian hamster PrPC
[6] = biological target: Major prion protein (Mesocricetus auratus) (UniProt P04273); test: Binding affinity to C-terminal 6x-His-tagged Syrian hamster PrPC (90 to 232 residues) by 15N-HSQC NMR spectroscopy
Outline: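 Uniformly 15N-labelled Syrian hamster PrPC residues 90–232 was titrated with ligand at a 5:1 ligand/protein molar ratio. 15N-HSQC spectra were recorded, and binding was read as chemical shift changes and signal attenuation of residues.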

SMILES: O=C(CCc1nc2ccccc2c(=O)[nH]1)NC1CCCc2ccccc21 (stereo unspecified)
- EC50 [1]: 7.18 µM
- Activity [2]: 65%

SMILES: O=C(N[C@@H]1CCc2ccccc2C1)C(=O)O[C@@H]1C=CCc2ccccc21
- EC50 [1]: 7.27 µM
- Activity [2]: 53%

SMILES: Cc1cccc2cc(C#N)c(N3CCCN(C(=O)C4CCC4)CC3)nc12
- EC50 [1]: 7.29 µM
- Activity [2]: 50.6%

SMILES: CCCCNc1nc2ccccc2n1CC(=O)N1CCc2ccccc21
- EC50 [1]: 7.42 µM
- Activity [2]: 37.3%

SMILES: COc1ccc(-c2cnc(N)nc2-c2ccc(OC)cc2)cc1
- IC50 [3]: 35 µM
- inhibition [4]: Active

SMILES: C=CNC(=O)NC(C)=O
- EC50 [1]: 7.24 µM
- Activity [2]: 56.7%

SMILES: CCC[C@@H]1Nc2ccccc2N1CC(=O)N1CCCc2ccccc21
- EC50 [1]: 7.17 µM
- Activity [2]: 67.2%

SMILES: O=C(NC1CCCC1)C1CCCN1C(=O)Nc1ccccc1 (stereo unspecified)
- EC50 [1]: 7.19 µM
- Activity [2]: 63.2%

SMILES: C[C@@H]1CCCCN1CC(=O)N[C@@H]1S[C@H]2CCCC[C@@H]2[C@H]1C#N
- EC50 [1]: 7.23 µM
- Activity [2]: 58.8%

SMILES: COc1ccc(-c2cnc(N)nc2C)cc1OC
- IC50 [3]: 35 µM
- inhibition [4]: Active

SMILES: N#Cc1c(NC(=O)c2cc3c(s2)CCCC3)sc2c1CCCC2
- EC50 [1]: 7.17 µM
- Activity [2]: 66.9%

SMILES: COc1ccc(-c2nc(N)sc2-c2ccc(OC)cc2)cc1
- IC50 [3]: > 100 µM
- inhibition [4]: Active
- Kd [5]: 15.5 µM

SMILES: O=C(CN1C(=O)N[C@@]2(CCCc3ccccc32)C1=O)N1CCCCC1
- EC50 [1]: 7.17 µM
- Activity [2]: 67.1%

SMILES: O=C(CC1CNc2ccccc21)NC1CCc2ccccc2C1 (stereo unspecified)
- EC50 [1]: 7.25 µM
- Activity [2]: 55.3%
- Kd [5]: 48.6 µM

SMILES: O=C(CN1C(=O)COc2ccccc21)N1CCCc2ccccc21
- EC50 [1]: 7.24 µM
- Activity [2]: 57.5%

SMILES: O=C(CN1C(=O)c2cccc3cccc1c23)N[C@@H]1C[C@H]2CC[C@@H]1C2
- EC50 [1]: 7.18 µM
- Activity [2]: 65%

SMILES: O=C(COC(=O)c1c2c(nc3ccccc13)CCC2)NC1CCCC1
- EC50 [1]: 7.2 µM
- Activity [2]: 62.9%

SMILES: COc1ccc(OC)c(Nc2nnc(-c3cc4cccc(OC)c4oc3=O)s2)c1
- IC50 [3]: 20 µM
- inhibition [4]: Active
- Kd [5]: 46.4 µM

SMILES: COc1ccc(-c2nc(N)sc2C)c(OC)c1
- IC50 [3]: 35 µM
- inhibition [4]: Active

SMILES: COc1ccc(OC)c(-c2nc(NC(=O)c3cc(OC)c(OC)c(OC)c3)sc2C)c1
- IC50 [3]: 75 µM
- inhibition [4]: Active
- Kd [5]: 185 µM

SMILES: Cc1cccc2cc3c(N)c(C(=O)NC4CCCC4)sc3nc12
- EC50 [1]: 7.37 µM
- Activity [2]: 41.9%

SMILES: O=C(CN1CCc2ccccc21)[C@H]1COc2cc3c(cc21)CCC3
- Activity [2]: 63.7%

SMILES: Cc1cc2cc3c(cc2nc1SCCN1CCCCC1)OCCO3
- EC50 [1]: 7.32 µM
- Activity [2]: 47.4%
- Kd [5]: 50.8 µM

SMILES: CCC(C)C(NC(=O)c1ccccc1)C(=O)N1CCc2ccccc21 (stereo unspecified)
- Activity [6]: Active
- EC50 [1]: 7.43 µM
- Activity [2]: 36.8%
- Kd [5]: 51.2 µM

SMILES: CC1CCCCC1NC(=O)COc1ncnc2sc3c(c12)CCC3 (stereo unspecified)
- EC50 [1]: 7.16 µM
- Activity [2]: 68.8%

SMILES: O=C(CSc1ncnc2sc3c(c12)CCC3)NCC1CCCO1 (stereo unspecified)
- EC50 [1]: 7.02 µM

SMILES: CN1/C(=C/C(=O)Nc2cccs2)c2ccccc2CC1(C)C
- EC50 [1]: 7.24 µM
- Activity [2]: 57.4%

SMILES: CC1Cc2ccccc2N1C(=O)COc1ncnc2sccc12 (stereo unspecified)
- EC50 [1]: 7.17 µM
- Activity [2]: 67.4%
